Molecules are shown by their SMILES.

Test [1] has as its target T1, Ribosyldihydronicotinamide dehydrogenase [quinone] (Homo sapiens, UniProt P16083).
T1 sequence (P16083 whole entry): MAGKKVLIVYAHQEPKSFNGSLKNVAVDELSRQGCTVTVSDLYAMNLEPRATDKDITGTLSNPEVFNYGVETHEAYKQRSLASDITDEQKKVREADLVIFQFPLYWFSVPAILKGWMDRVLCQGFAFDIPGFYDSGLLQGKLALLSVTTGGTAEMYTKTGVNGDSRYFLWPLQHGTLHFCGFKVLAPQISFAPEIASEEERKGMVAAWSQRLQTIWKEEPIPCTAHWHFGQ
Put plainly: Inhibition of human recombinant NQO2 by spectrophotometry. In short, it runs like this:
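Recombinant human NQO2 was diluted in 50 mM phosphate to give about 0.1 absorbance/min. Reaction mix: 50 mM phosphate pH 7.4 with 200 µM NRH as cofactor, 40 µM DCPIP and inhibitor in DMSO (1.0% v/v final), 37 °C. DCPIP reduction was followed at 600 nm.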

The subject of test [2] is HCT-116. The test is described as follows: Cytotoxicity against human HCT116 cells after 24 hrs by MTT assay. The settings on record: HCT-116, 24 h. The class given is functional, cell-based. The essentials: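 HCT116 cells were kept in RPMI 1640 with 10% FCS and 2 mM L-glutamine, plated at 2 × 10³ cells/well, 37 °C, 5% CO₂. Drug was given for 24 h, then removed, and cells regrew 3 days in fresh medium. Read-out was MTT for 4 h, formazan dissolved in DMSO, OD read. IC50 is 50% OD reduction vs untreated/vehicle controls. At least three repeats.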
On the technique in general: Formazan colour is commonly taken as a measure of viable cells.

The subject of test [3] is HCT-116. Put plainly: Cytotoxicity against human HCT116 cells after 96 hrs by MTT assay. The settings on record: HCT-116, 96 h. The class given is functional, cell-based. In short, it runs like this:
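HCT116 cells were grown in RPMI 1640 with 10% FCS and 2 mM L-glutamine, seeded at 2 × 10³ cells/well, 37 °C, 5% CO₂. Drug exposure was continuous for 4 days at 37 °C. MTT was then added for 4 h and formazan dissolved in DMSO for OD reading. IC50 is 50% OD drop relative to untreated and/or vehicle cells. At least three repeats.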

The subject of test [4] is Nucleic Acid. Put plainly: Binding affinity to salmon sperm DNA assessed as change in melting temperature at 10 uM under high salt concentration by spectrophotometry. The settings on record: Salmonidae. Type of test: nucleic-acid assay. In short, it runs like this: (§1)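 Salmon sperm DNA at 20 µg/ml was treated with 10 µM compound at high (physiological) or low salt; the low-salt buffer was 7.5 mM NaH₂PO₄, 1 mM EDTA, pH 7.0. Cuvettes were heated from 37 to 98 °C with A260 read every degree. Tm change is in °C, SD from three independent experiments.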

Test [5] has as its system Nucleic Acid. Put plainly: Binding affinity to salmon sperm DNA assessed as change in melting temperature at 10 uM under low salt concentration by spectrophotometry. The settings on record: Salmonidae. Type of test: nucleic-acid assay. In short, it runs like this: as §1
The target of test [6] is NAD(P)H dehydrogenase [quinone] 1 (Homo sapiens, UniProt P15559). The test is described as follows: Inhibition of human recombinant NQO1 by spectrophotometry.
The test system of test [7] is Nucleic Acid. The test is described as follows: Binding affinity to salmon sperm DNA assessed as melting temperature at 10 uM under low salt concentration by spectrophotometry. Type of test: nucleic-acid assay. The settings on record: Salmonidae.

Chain of NAD(P)H dehydrogenase [quinone] 1 (P15559 whole entry): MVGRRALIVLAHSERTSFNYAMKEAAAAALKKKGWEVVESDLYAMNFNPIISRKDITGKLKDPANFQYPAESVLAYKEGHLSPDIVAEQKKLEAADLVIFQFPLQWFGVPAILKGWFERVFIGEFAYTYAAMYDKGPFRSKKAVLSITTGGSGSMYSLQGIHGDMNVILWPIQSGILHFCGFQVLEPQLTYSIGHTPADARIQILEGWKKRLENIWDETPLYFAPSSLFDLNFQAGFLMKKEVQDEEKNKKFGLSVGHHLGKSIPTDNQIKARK

Broadly, the IC50 is the concentration at which inhibition is half-maximal. As usually defined, the ΔTm is the change in melting temperature against a reference sample. As to `CC(C)CCNc1ccc2nnn3c4ccc(Br)cc4c(=O)c1c23`, the IC50 was 767 nM in test [1], 27 µM with HCT-116 [2] and 7000 nM in the test with HCT-116 [3]. Also, the ΔTm in the test with Nucleic Acid [4] came out at 0.09 °C; in the test on Nucleic Acid [5] it was 1.9 °C.

`O=c1c2ccccc2n2nnc3ccc(NCCc4ccccc4)c1c32`: the IC50 was 3280 nM in test [6], 567 nM in test [1], 3.5 µM in the test on HCT-116 [2] and 803 nM in the test on HCT-116 [3]. In addition, the ΔTm in the test on Nucleic Acid [4] was 0.31 °C; in the test with Nucleic Acid [5] it was 1.7 °C.

With `O=c1c2cc(Br)ccc2n2nnc3ccc(NCCCO)c1c32`, the IC50 was 987 nM in test [1], 2.8 µM in the test with HCT-116 [2] and 715 nM with HCT-116 [3]. The results for the ΔTm in the test on Nucleic Acid [4] and in the test with Nucleic Acid [5] were 0.42 °C and 3 °C, respectively.

`CN(C)CCNc1ccc2nnn3c4ccccc4c(=O)c1c23`: the IC50 in test [6] worked out at 1800 nM; in test [1], 1830 nM; with HCT-116 [2] it was 20.5 µM; in the test with HCT-116 [3], 12400 nM. In addition, the thermal shift (ΔTm) with Nucleic Acid [4] amounted to 0.33 °C; in the test on Nucleic Acid [5], 1.7 °C.

With `CN(C)CCNc1ccc2nnn3c4ccc(F)cc4c(=O)c1c23`, the IC50 in test [1] was 783 nM; in the test on HCT-116 [2] it was 1.2 µM; with HCT-116 [3], 465 nM. The thermal shift (ΔTm) came to 0.03 °C with Nucleic Acid [4] and 2.6 °C in the test on Nucleic Acid [5].

For the compound `C[N+](C)([O-])CCNc1ccc2nnn3c4ccc(Br)cc4c(=O)c1c23`, the IC50 is 117 nM in test [1], 48 µM with HCT-116 [2] and 12000 nM in the test with HCT-116 [3]. Moreover, the ΔTm worked out at 0.45 °C in the test on Nucleic Acid [4] and 0.1 °C in the test on Nucleic Acid [5].

Take `C[N+](C)([O-])CCNc1ccc2nnn3c4ccccc4c(=O)c1c23`: the IC50 is 167 nM in test [1], 80 µM with HCT-116 [2] and 23800 nM in the test on HCT-116 [3]. Also, the ΔTm in the test with Nucleic Acid [4] worked out at 0.22 °C; in the test with Nucleic Acid [5], 0.5 °C.

In the case of `O=c1c2ccccc2n2nnc3ccc(NCCCO)c1c32`, the results for the IC50 (in test [1]; in the test on HCT-116 [2]; in the test on HCT-116 [3]) were 483 nM, 0.99 µM and 630 nM, respectively. For the same compound, the ΔTm with Nucleic Acid [4] was 1.48 °C; in the test with Nucleic Acid [5], 3 °C.

`COc1ccc2c(c1)c(=O)c1c(NCCc3ccccc3)ccc3nnn2c31`: the IC50 came out at 3930 nM in test [6], 350 nM in test [1], 12.5 µM with HCT-116 [2] and 711 nM in the test on HCT-116 [3]. Moreover, the ΔTm in the test on Nucleic Acid [4] is 0.08 °C; in the test on Nucleic Acid [5], 1.7 °C.

For `COc1ccc2c(c1)c(=O)c1c(NCCN(C)C)ccc3nnn2c31`, the IC50 in test [6] came to 111 nM; in test [1], 1330 nM; in the test on HCT-116 [2] it was 1 µM; in the test on HCT-116 [3], 333 nM. The ΔTm was found to be 0.08 °C in the test on Nucleic Acid [4] and 2.9 °C in the test with Nucleic Acid [5]. For the same compound, in the test with Nucleic Acid [7], the Tm is 83 °C.

`COc1ccc(Nc2ccc3nnn4c5ccccc5c(=O)c2c34)cc1`: the IC50 in test [1] was 98 nM; with HCT-116 [2], 1.9 µM; in the test with HCT-116 [3], 630 nM. The ΔTm with Nucleic Acid [4] was determined as 0.19 °C; in the test on Nucleic Acid [5], 0.2 °C.

For `CN(C)CCNc1ccc2nnn3c4ccc(Br)cc4c(=O)c1c23`, the IC50 turned out to be 1480 nM in test [1], 1.6 µM in the test with HCT-116 [2] and 495 nM with HCT-116 [3]. For the same compound, the values for the ΔTm in the test on Nucleic Acid [4] and in the test with Nucleic Acid [5] were 0.2 °C and 2.6 °C, respectively.

In the case of `CC(C)CCNc1ccc2nnn3c4ccccc4c(=O)c1c23`, the results for the 50% inhibitory concentration (IC50) (in test [1]; in the test on HCT-116 [2]; in the test with HCT-116 [3]) were 427 nM, 3.2 µM and 815 nM, respectively. Besides, the results for the thermal shift (ΔTm) in the test with Nucleic Acid [4] and in the test on Nucleic Acid [5] were 0.23 °C and 2 °C, respectively.

As to `COc1ccc2c(c1)c(=O)c1c(NCC[N+](C)(C)[O-])ccc3nnn2c31`, the IC50 came to 98 nM in test [1], 57 µM in the test with HCT-116 [2] and 18800 nM with HCT-116 [3]. Also, the ΔTm in the test on Nucleic Acid [4] is 0.3 °C; in the test on Nucleic Acid [5] it was 0.15 °C. The Tm in the test on Nucleic Acid [7] was found to be 80 °C.

`COc1cccc2c1C(=O)c1c(O)c3c(c(O)c1C2=O)C[C@@](O)(C(=O)CO)C[C@@H]3O[C@H]1C[C@H](N)[C@H](O)[C@H](C)O1`: the ΔTm in the test on Nucleic Acid [5] amounted to 8 °C. For the same compound, the Tm in the test on Nucleic Acid [7] was found to be 88 °C.

As for `COc1ccc2c(c1)c(=O)c1c(NCCCO)ccc3nnn2c31`, the IC50 stood at 517 nM in test [1], 1.5 µM in the test on HCT-116 [2] and 627 nM with HCT-116 [3]. The ΔTm in the test on Nucleic Acid [4] was determined as 0.19 °C; with Nucleic Acid [5] it was 3.2 °C.

The record behind these values is ChEMBL document CHEMBL1159058, “Triazoloacridin-6-ones as novel inhibitors of the quinone oxidoreductases NQO1 and NQO2” (Bioorg Med Chem, 2010).
